Results collected from several papers.
Each line is one published result; the experiments were not run side by side.
Cell line: HepG2
Read-out: cell growth or viability

With `CCOC(=O)c1ccc(-n2c(C)cc(/C=C/c3ccc(OC)cc3)c(C#N)c2=O)cc1` the viability was 58.1% (MTT; 50 µM, 24 h).
For `COc1ccc(NCC(=O)Nc2c(C#N)sc(Nc3ccccc3)c2C(=O)Nc2ccc(OC)cc2)cc1`, the viability was 52.4% (SRB; 10 µM, 48 h).
The IC50 of `C=CCn1c(-c2ccc(OC)c(OC)c2)nc2ccccc21` is reported as 53.8 µM (MTT).
`COc1ccc(NC(=O)c2c(Nc3ccccc3)sc(C#N)c2NC(=O)CNc2ccc([N+](=O)[O-])cc2)cc1` gave a viability of 68.4% (SRB; 1 µM, 48 h).
For `c1ccc2c(-c3nc4ccccc4[nH]3)c3ccccc3cc2c1`, the IC50 was 9.79 µM (MTT; 48 h).
The viability of `CCOC(=O)c1ccc(-n2c(-c3ccc(C)cc3)cc(-c3ccc(O)cc3)c(C#N)c2=O)cc1` is reported as 67.9% (MTT; 6.25 µM, 24 h).
`Cc1ccc2nc(-c3ccc(F)cc3)[nH]c2c1` has an IC50 of 80.4 µM (MTT; 48 h).
`Cc1ccc(-c2cc(-c3ccc4oc(=O)cc(C)c4c3O)nc(N)n2)cc1` gave an inhibition of 0% (MTT; 32 µg/mL, 72 h).
For `CC(C)(CO)Cn1nc(-c2ccc3cc(OC4CC4)ccc3c2)c2c(N)ncnc21`, the GI50 was > 10 µM.
`CCn1cc(-c2nc(C)no2)c(=O)c2cc(F)c(N3CCC(c4ccccc4)CC3)cc21` gave an EC50 of > 40 µM (ATP luminescence; 48 h).
The viability of `COc1ccc(NC(=O)c2c(Nc3ccccc3)sc(C#N)c2NC(=O)CNc2ccccc2Cl)cc1` is reported as 90.3% (SRB; 100 µM, 48 h).
With `COc1cccc(/C=C2\SC(=S)N(CC(=O)Nc3ccccc3)C2=O)c1` the inhibition was 13.9% (MTT; 10 µM).
`Cc1cc(=O)oc2ccc(-c3cc(-c4cccs4)nc(N)n3)c(O)c12` has an inhibition of 36% (MTT; 128 µg/mL, 72 h).
`O=C(CN1C(=O)/C(=C/c2ccccc2Cl)SC1=S)Nc1ccccc1` has an inhibition of 11% (MTT; 10 µM).
`COc1cccc(-c2nc3ccccc3[nH]2)c1` gave an IC50 of 47.1 µM (MTT; 48 h).
The viability of `CCOC(=O)c1ccc(-n2c(N)c(C#N)c(CC#N)c(C#N)c2=O)cc1` is reported as 63.6% (MTT; 12.5 µM, 24 h).
The viability of `COc1ccc(NC(=O)c2c(Nc3ccccc3)sc(C#N)c2NC(=O)CNc2ccc(Cl)cc2)cc1` is reported as 45.3% (SRB; 1 µM, 48 h).
`Cc1cc(Nc2ccc(C(=O)N/N=C/c3nc4ccccc4[nH]3)cc2)c2cccc(O)c2n1` gave an inhibition of 46.4% (MTT; 20 µM).
For `COc1ccc(NC(=O)c2c(Nc3ccccc3)sc(C(=O)NN=Cc3cc(OC)c(OC)c(OC)c3)c2NC(C)=O)cc1`, the viability was 89.2% (SRB; 10 nM, 48 h).
With `CCOC(=O)c1ccc(N2C(N)=C(C#N)C3(C(=O)Nc4ccccc43)C(C#N)=C2O)cc1` (stereo not drawn) the viability was 37.7% (MTT; 12.5 µM, 24 h).
`COc1ccc(C=NNC(=O)c2sc(Nc3ccccc3)c(C(=O)Nc3ccc(OC)cc3)c2NC(C)=O)cc1` gave a viability of 56.3% (SRB; 10 µM, 48 h).
`COc1cc2ncnc(Nc3ccc(F)c(Cl)c3)c2cc1NC(=O)N/N=C/c1cccn1CCN(C)C` has an IC50 of 0.11 µM (MTT; 72 h).
`CCOC(=O)c1ccc(-n2c(C)cc(/C=C/c3ccc(OCC)cc3)c(C#N)c2=O)cc1` gave a viability of 53.1% (MTT; 50 µM, 24 h).
With `COc1ccc(NC(=O)c2c(Nc3ccccc3)sc(C(=O)NN=Cc3ccc(OC)c(O)c3)c2NC(C)=O)cc1` the viability was 100% (SRB; 1 nM, 48 h).
